# Counter-ions that a name gives are not always drawn.
# How the values were obtained:
# [1] = molecular target: Gamma-aminobutyric acid receptor subunit alpha-1 (Rattus norvegicus, UniProt P62813); test: Agonist activity at rat recombinant GABAA alpha-1-beta-3-gamma-2 receptor expressed in HEK293 cells assessed as normalization of GABA-induced current by whole cell patch-clamp technique
# Method in brief: (§1)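 HEK293 cells transiently co-transfected (calcium phosphate) with rat αi, β3 and γ2S cDNAs plus EGFP marker; recorded 2 days later by whole-cell patch clamp in HEPES saline pH 7.35.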
# [2] = molecular target: Gamma-aminobutyric acid receptor subunit alpha-2 (Rattus norvegicus, UniProt P23576); test: Agonist activity at rat recombinant GABAA alpha-2-beta-3-gamma-2 receptor expressed in HEK293 cells assessed as normalization of GABA-induced current by whole cell patch-clamp technique; method in brief: as §1
# Gamma-aminobutyric acid receptor subunit alpha-2, sequence (P23576 whole entry): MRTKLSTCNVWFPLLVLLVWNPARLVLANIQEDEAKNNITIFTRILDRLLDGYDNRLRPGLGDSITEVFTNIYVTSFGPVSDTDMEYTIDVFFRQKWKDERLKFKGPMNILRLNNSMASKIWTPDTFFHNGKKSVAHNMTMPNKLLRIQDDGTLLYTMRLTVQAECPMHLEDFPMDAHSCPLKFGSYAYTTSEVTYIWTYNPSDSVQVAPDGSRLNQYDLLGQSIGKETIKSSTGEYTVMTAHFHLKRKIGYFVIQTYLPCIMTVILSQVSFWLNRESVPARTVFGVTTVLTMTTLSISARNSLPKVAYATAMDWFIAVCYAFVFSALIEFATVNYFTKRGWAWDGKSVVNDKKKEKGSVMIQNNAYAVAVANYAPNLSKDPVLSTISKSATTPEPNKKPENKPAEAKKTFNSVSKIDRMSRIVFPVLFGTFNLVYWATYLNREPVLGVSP
# Gamma-aminobutyric acid receptor subunit alpha-1, sequence (P62813 whole entry): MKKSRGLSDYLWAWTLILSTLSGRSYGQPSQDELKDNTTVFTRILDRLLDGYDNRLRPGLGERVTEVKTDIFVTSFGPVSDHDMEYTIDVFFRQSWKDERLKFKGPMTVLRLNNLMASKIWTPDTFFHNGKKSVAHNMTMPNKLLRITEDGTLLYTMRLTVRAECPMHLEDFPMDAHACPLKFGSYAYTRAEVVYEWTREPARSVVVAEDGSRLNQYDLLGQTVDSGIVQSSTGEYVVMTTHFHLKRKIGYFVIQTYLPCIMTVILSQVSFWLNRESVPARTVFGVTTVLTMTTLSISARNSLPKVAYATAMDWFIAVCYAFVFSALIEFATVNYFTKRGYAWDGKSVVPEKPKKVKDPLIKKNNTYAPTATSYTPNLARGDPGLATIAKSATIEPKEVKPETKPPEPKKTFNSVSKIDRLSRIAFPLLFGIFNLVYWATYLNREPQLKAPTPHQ
smiles,measurement,setting,value
"NCc1n[nH]c(=O)o1 [5-Aminomethyl-3H-[1,3,4]oxadiazol-2-one Hydrochloride]",EC50,[1],280 µM
same,EC50,[2],182 µM
